The results in this text go back to ChEMBL document CHEMBL1123708, “Resolved cis- and trans-2-amino-5-methoxy-1-methyltetralins: central dopamine receptor agonists and antagonists” (1987).

Activity calls are given as the source filed them. The rule behind the calls is not given here.

Assay [1] deals with Rattus norvegicus. In words: Locomotory activity was determined in reserpine pretreated rats at a dose of 52 umol/kg by subcutaneous administration. Value is the accumulation counts/30 min. In kind it is functional. The gist of the method:
(§1)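 Rats were given reserpine 5 mg/kg sc 18 h beforehand, then test drug sc immediately before the activity session. Motor activity was recorded by photocells in motility meters as accumulated counts over 30 min, mean ± SEM, n = 3-4. Gross behaviour was watched for signs of stimulation. Reserpine-only controls were included.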

Assay [2] has as its system Rattus norvegicus. As to the kind of experiment: In vivo DOPA accumulation in reserpine pretreated rat limbic system by subcutaneous administration; I denotes inactive. In kind it is functional, organism-based. The gist of the method: (§2)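 Rats received reserpine (5 mg/kg sc) 18 h, test drug sc 60 min and NSD 1015 (100 mg/kg ip) 30 min before death, with saline controls. Limbic or striatal DOPA was measured. Dose for half-maximal decrease was estimated from 4-7-dose curves (n = 3-5), minimal level as % of control.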

Assay [3] deals with Rattus norvegicus. In words: In vivo DOPA accumulation in non pretreated rat striatum system by subcutaneous administration; I denotes inactive. In kind it is functional, organism-based. The gist of the method: (§3)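 Rats without pretreatment received test drug sc 65 min and NSD 1015 (100 mg/kg ip) 30 min before death, with saline controls. DOPA was measured in limbic or striatal tissue. Dose for half-maximal change was estimated from 4-5-dose curves (n = 3-5), maximal level as % of control.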

In assay [4] the test system is Rattus norvegicus. In words: Locomotory activity was determined in non pretreated rats at a dose of 3.2 umol/kg by subcutaneous administration. The assay is classed as functional. The gist of the method: (§4)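 Untreated rats received test drug sc 5 min before a 30-min session in photocell motility meters, with accumulated counts recorded. Activity is expressed as percent of saline controls, mean ± SEM, n = 3-5. Gross behaviour was observed through a semitransparent mirror. Differences from saline controls were assessed by Student's t test.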

Assay [5] deals with Rattus norvegicus. As to the kind of experiment: In vivo DOPA accumulation in non pretreated rat limbic system by subcutaneous administration; I denotes inactive. In kind it is functional, organism-based. The gist of the method: as §3
For assay [6], the system named is Rattus norvegicus. In words: Locomotory activity was determined in non pretreated rats at a dose of 52 umol/kg by subcutaneous administration. In kind it is functional. The method, boiled down: as §4
For assay [7], the system named is Rattus norvegicus. As to the kind of experiment: In vivo DOPA accumulation in reserpine pretreated rat striatum system by subcutaneous administration; denotes inactive. The assay is classed as functional, organism-based. The method, boiled down:
as §2

For assay [8], the system named is Rattus norvegicus. As to the kind of experiment: Induced locomotor stimulation in non pre-treated rats by 13 umol/kg s.c. administration. The assay is classed as functional.
The subject of assay [9] is Rattus norvegicus. In words: In vivo DOPA accumulation in non pre-treated rat limbic system following s.c. administration. The following applies: sc. The assay is classed as functional. The method, boiled down: as §3
Assay [10] has as its system Rattus norvegicus. In words: In vivo DOPA accumulation in non pre-treated rat striatal system following s.c. administration. In kind it is functional. As to conditions: sc. The gist of the method: as §3
The test system of assay [11] is Rattus norvegicus. In words: Change in rectal temperature induced by DiPr-5,6-ADTN at a dose of 13 umol/kg of compound by subcutaneous administration. In kind it is functional. The gist of the method: (§5)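 Rats received DiPr-5,6-ADTN (0.25 μmol/kg sc) 100 min and test compound sc 40 min before death. Rectal temperature change (°C) was recorded between 60 and 100 min after DiPr-5,6-ADTN. Values are mean ± SEM, n = 4, with Student's t test vs DiPr-5,6-ADTN alone.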

The subject of assay [12] is Rattus norvegicus. In words: Induced locomotor stimulation in non pre-treated rats by 52 umol/kg s.c. administration. In kind it is functional.
Assay [13] concerns the target T1, Dopamine receptor (Rattus norvegicus) (UniProt P25115+P19020+P30729+P18901+P61169). As to the kind of experiment: Ability to displace the Dopamine receptor agonist DiPr-5,6-ADTN from rat striatal binding sites in vivo at a dose of 52 uM/kg by subcutaneous administration. In kind it is organism-based.
The test system of assay [14] is Rattus norvegicus. As to the kind of experiment: Change in rectal temperature induced by DiPr-5,6-ADTN at a dose of 52 umol/kg of compound by subcutaneous administration. The assay is classed as functional. The gist of the method:
as §5

The target of assay [15] is T1, Dopamine receptor (Rattus norvegicus). In words: In vivo displacement of DiPr-5,6-ADTN from Dopamine receptors in rat striatum. The assay is classed as organism-based.
Assay [16] concerns Rattus norvegicus. In words: Induced locomotor stimulation was determined in non pretreated rats at a dose of 52 umol/kg by subcutaneous administration. The assay is classed as functional. The method, boiled down: as §4
Assay [17] has as its target T1, Dopamine receptor (Rattus norvegicus). As to the kind of experiment: Ability to displace the Dopamine receptor agonist DiPr-5,6-ADTN from rat striatal binding sites in vivo at a dose of 52 umol/kg by subcutaneous administration. The assay is classed as organism-based.
Assay [18] concerns Rattus norvegicus. In words: Change in rectal temperature induced by DiPr-5,6-ADTN at a dose of 204 umol/kg of compound by subcutaneous administration. The assay is classed as functional. The gist of the method:
as §5

The subject of assay [19] is Rattus norvegicus. In words: Induced locomotor stimulation was determined in non pretreated rats at a dose of 13 umol/kg by subcutaneous administration. The assay is classed as functional.
For assay [20], the system named is Rattus norvegicus. As to the kind of experiment: ((+)-UH-232) induced locomotor stimulation was determined in non pretreated rats at a dose of 52 umol/kg by subcutaneous administration. The assay is classed as functional.
Assay [21] has as its system Rattus norvegicus. As to the kind of experiment: ((+)-UH-232) induced locomotor stimulation was determined in non pretreated rats at a dose of 204 umol/kg by subcutaneous administration. The assay is classed as functional.
Assay [22] has as its system Rattus norvegicus. In words: In vivo DOPA accumulation in non pretreated rat limbic system by subcutaneous administration;. indicates 40-50% increase in limbic system after 52 umol/kg (sc). In kind it is functional, organism-based. The gist of the method: as §3
Assay [23] addresses T1, Dopamine receptor (Rattus norvegicus). As to the kind of experiment: Ability to displace the Dopamine receptor agonist DiPr-5,6-ADTN from rat striatal binding sites in vivo at a dose of 13 uM/kg by subcutaneous administration. In kind it is organism-based.
Assay [24] relates to Rattus norvegicus. As to the kind of experiment: In vivo DOPA accumulation in non pretreated rat striatum system by subcutaneous administration.; hr indicates 40-50% increase in limbic system after 52 umol/kg (sc). In kind it is functional, organism-based. The gist of the method: as §3
Assay [25] concerns the target T1, Dopamine receptor (Rattus norvegicus). In words: Ability to displace the Dopamine receptor agonist DiPr-5,6-ADTN from rat striatal binding sites in vivo at a dose of 10 uM/kg by subcutaneous administration. In kind it is organism-based.
The subject of assay [26] is Rattus norvegicus. As to the kind of experiment: Locomotory activity was determined in non pretreated rats at a dose of 13.4 umol/kg by subcutaneous administration. The assay is classed as functional. The method, boiled down:
as §4

Assay [27] has as its system Rattus norvegicus. As to the kind of experiment: In vivo DOPA accumulation in reserpine pretreated rat striatum system by subcutaneous administration. In kind it is functional. As to conditions: sc. The method, boiled down:
as §2

Assay [28] has as its system Rattus norvegicus. In words: Locomotory activity was determined in reserpine pretreated rats at a dose of 3.2 umol/kg by subcutaneous administration. Value is the accumulation counts/30 min. The assay is classed as functional. The method, boiled down:
as §1

For assay [29], the system named is Rattus norvegicus. In words: In vivo DOPA accumulation in reserpine pretreated rat limbic system by subcutaneous administration. The assay is classed as functional. The following applies: sc. The gist of the method:
as §2

Assay [30] relates to Rattus norvegicus. As to the kind of experiment: Change in rectal temperature induced by DiPr-5,6-ADTN at a dose of 10 umol/kg of compound by subcutaneous administration. In kind it is functional. The method, boiled down: as §5
Assay [31] deals with T1, Dopamine receptor (Rattus norvegicus). As to the kind of experiment: Ability to displace the DA receptor agonist DiPr-5,6-ADTN from rat striatal binding sites in vivo at a dose of 40 uM/kg by subcutaneous administration. In kind it is organism-based.
In assay [32] the test system is Rattus norvegicus. As to the kind of experiment: Change in rectal temperature induced by DiPr-5,6-ADTN at a dose of 40 umol/kg of compound by subcutaneous administration. The assay is classed as functional. The method, boiled down:
as §5

As usually defined, the ED50 is the dose that gives a 50% effect, or the effect in half of the subjects.

For the compound `CCCN[C@H]1CCc2c(OC)cccc2[C@H]1C`, the Activity amounted to 12 counts/30 min in the assay on Rattus norvegicus [1], 113% with Rattus norvegicus [4] and 119% in the assay on Rattus norvegicus [6]. For the same compound, the ED50 result in the assay on Rattus norvegicus [2], in the assay on Rattus norvegicus [3], in the assay on Rattus norvegicus [5] and with Rattus norvegicus [7] was “inactive” throughout.
On to `CCN(CC)[C@@H]1CCc2c(OC)cccc2[C@@H]1C`, for which the Activity in the assay on Rattus norvegicus [8] amounted to 40%; in the assay on Rattus norvegicus [12], 46%; in the assay with Rattus norvegicus [4], 100%; in the assay on Rattus norvegicus [16] it was 14%. Also, the figures for the ED50 in the assay on Rattus norvegicus [9] and with Rattus norvegicus [10] were 5.5 µmol/kg and 2.9 µmol/kg, respectively. Further, the values for the Body temp change in the assay on Rattus norvegicus [11] and with Rattus norvegicus [14] were 1.2 °C and 1.4 °C, respectively. The Binding worked out at 28% in [13] and 44% in assay [15].
In the case of `CCCN[C@@H]1CCc2c(OC)cccc2[C@@H]1C`, the ED50 is 4.6 µmol/kg in the assay on Rattus norvegicus [9] and 4.4 µmol/kg in the assay with Rattus norvegicus [10]. Moreover, the Binding in assay [17] came to 41%; in [15] it was 85%. In addition, the Temperature in the assay on Rattus norvegicus [18] is 0.47 °C; in the assay on Rattus norvegicus [11], 1.3 °C; in the assay on Rattus norvegicus [14], 1.05 °C. Moreover, the Activity in the assay on Rattus norvegicus [19] was 95%; with Rattus norvegicus [12], 159%; in the assay with Rattus norvegicus [4] it was 132%; with Rattus norvegicus [20] it was 54%; in the assay on Rattus norvegicus [21] it was 29%.
On to `CCCCN[C@@H]1CCc2c(O)cccc2[C@@H]1C`, for which the figures for the Activity with Rattus norvegicus [8], in the assay with Rattus norvegicus [12] and in the assay on Rattus norvegicus [4] were 80%, 76% and 89%, respectively. For the same compound, the ED50 entry in the assay on Rattus norvegicus [22] and in the assay with Rattus norvegicus [24] was “Weak activity” throughout. In the assay on Rattus norvegicus [11], this compound displayed a Body temp change of -0.93 °C. The compound also registered a Binding in assay [23] of 46%.
For the compound `CCCN(CCC)[C@H]1CCc2c(O)cccc2[C@H]1C`, the median effective dose (ED50) in the assay with Rattus norvegicus [9] is 0.84 µmol/kg; in the assay with Rattus norvegicus [10], 0.84 µmol/kg; in the assay on Rattus norvegicus [27] it was 0.34 µmol/kg; with Rattus norvegicus [29], 0.3 µmol/kg. For the same compound, the Binding in assay [25] came out at 90%; in assay [31] it was 37%. For the same compound, the Activity with Rattus norvegicus [26] was determined as 171%; in the assay with Rattus norvegicus [4] it was 65%; in the assay on Rattus norvegicus [28], 121 counts/30 min. Further, the Body temp change with Rattus norvegicus [30] was 0.1 °C; in the assay with Rattus norvegicus [32], -0.2 °C.
